Laboratory results taken from ChEMBL document CHEMBL3808379, “Isouronium and N-hydroxyguanidinium derivatives as Cell growth inhibitors: A comparative study” (Eur J Med Chem, 2016).
Blank lines part the entries; values can stand above or below the compound they belong to. Calls of active or inactive are those of the source. No cut-off for these calls is given here.

How the values were obtained:
[1] = Cell cycle arrest in human HL60 cells assessed as accumulation at G2/M phase at 50 uM after 48 hrs by propidium iodide staining-based flow cytometric analysis (reference value: 11.35 +/- 1.05%); format: functional; details: HL-60
[2] = Cell cycle arrest in human HL60 cells assessed as accumulation at pre-G1 phase at 50 uM after 24 hrs by propidium iodide staining-based flow cytometric analysis (reference value: 0.81 +/- 0.11%); format: functional; details: HL-60
HL-60 [3] = assay: Induction of apoptosis in human HL60 cells at 100 uM after 72 hrs by propidium iodide staining-based flow cytometric analysis; format: functional
Procedure, shortened: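 HL-60 cells seeded at 200,000 cells/mL and treated 72 h, vehicle 1% (v/v) ddH2O. Harvested by centrifugation, fixed overnight in ice-cold 70% EtOH/PBS at −20 °C, then PI-stained 30 min at 37 °C. Flow cytometry of 10,000 gated events. Apoptosis taken from pre-G1 (<2N DNA) peak. Mean ± S.E.M., ≥3 experiments.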

[4] = Cell cycle arrest in human HL60 cells assessed as accumulation at G0/G1 phase at 50 uM after 48 hrs by propidium iodide staining-based flow cytometric analysis (reference value: 58.77 +/- 2.33%); format: functional; details: HL-60
[5] = Cytotoxicity in mouse NIH/3T3 cells assessed as induction of apoptosis at 50 to 100 uM after 72 hrs by propidium iodide staining-based flow cytometric analysis; format: cell-based; details: nih3t3, 72 h
Procedure, shortened: (§1)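 Cells seeded at 6000 cells per cm² and left 24 h, then given compound at 50 or 100 μM or vehicle (1% ddH2O) for 72 h. Trypsinised, fixed overnight at −20 °C in ice-cold 70% EtOH/PBS, then PI-stained 30 min at 37 °C. 10,000 gated events per sample. Sub-diploid (<2N, M1) cells scored as apoptotic. Mean ± S.E.M., ≥3 experiments.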

[6] = Cell cycle arrest in human HL60 cells assessed as accumulation at polyploid Gn phase at 50 uM after 48 hrs by propidium iodide staining-based flow cytometric analysis (reference value: 3.02 +/- 0.56%); format: functional; details: HL-60
[7] = Cell cycle arrest in human HL60 cells assessed as accumulation at G0/G1 phase at 50 uM after 24 hrs by propidium iodide staining-based flow cytometric analysis (reference value: 56.05 +/- 1.4%); format: functional; details: HL-60
[8] = Cell cycle arrest in human HL60 cells assessed as accumulation at polyploid Gn phase at 50 uM after 72 hrs by propidium iodide staining-based flow cytometric analysis (reference value: 3.43 +/- 0.48%); format: functional; details: HL-60
[9] = Cytotoxicity against human HL60 cells assessed as cell viability reduction incubated for 72 hrs by alamar blue assay; format: functional, cell-based; details: HL-60, 72 h
Procedure, shortened: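 HL-60 cells in log phase, 40,000 per well, were treated in triplicate with compound at 10–100 µM (final, 1:100 from ddH2O stocks) or 1% ddH2O vehicle for 72 h at 37 °C. AlamarBlue was then added for 4.5 h in the dark and fluorescence read at ex 544/em 590 nm. Viability is blank-subtracted and expressed as % of vehicle. IC50 comes from a sigmoidal fit; ≥3 independent experiments.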

HL-60 [10] = assay: Induction of apoptosis in human HL60 cells assessed as caspase 3/7 activation at 50 to 100 uM after 48 hrs by caspase-glo luminescence assay relative to vehicle control; format: functional, cell-based
Procedure, shortened: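 HL-60 cells seeded at 20,000 cells/100 μl and treated 48 h with 0, 50 or 100 μM. Viability first measured by AlamarBlue. Cells then lysed with an equal volume of Caspase-Glo 3/7 reagent, shaken 1 h at room temperature in darkness, and luminescence read. Luminescence normalised to viability. Mean ± SEM, ≥3 experiments; P<0.05 taken as significant.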

[11] = Cytotoxicity against human MCF10A cells assessed as cell viability reduction at 50 to 100 uM incubated for 72 hrs by alamar blue-based fluorimetric assay; details: mcf-10a
Procedure, shortened: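 MCF-10A cells, 2000 per well, were allowed to attach for 24 h, then treated with 50 or 100 µM or with 1% ddH2O vehicle for 72 h. AlamarBlue (10% v/v) was added for 4.5 h at 37 °C in the dark and fluorescence read at ex 544/em 590 nm. Viability is expressed as % of vehicle after blank subtraction; mean ± S.E.M., ≥3 experiments.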

[12] = Binding affinity to salmon sperm DNA assessed as increase in thermal melting temperature by spectrophotometric analysis; details: Salmonidae
[13] = Cytotoxicity against mouse NIH/3T3 cells assessed as cell viability reduction at 50 to 100 uM incubated for 72 hrs by alamar blue-based fluorimetric assay; details: nih3t3, 72 h
Procedure, shortened: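 NIH/3T3 cells seeded at 10,000 cells/mL and left 24 h at 37 °C before treatment. Compound at 50 or 100 μM final for 72 h, vehicle 1% (v/v) ddH2O. AlamarBlue 10% (v/v) then added for 4.5 h in darkness at 37 °C. Fluorescence read at ex 544/em 590 nm, blank subtracted, expressed as % of vehicle control. Mean ± S.E.M., at least 3 experiments.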

[14] = Cell cycle arrest in human HL60 cells assessed as accumulation at G2/M phase at 50 uM after 72 hrs by propidium iodide staining-based flow cytometric analysis (reference value: 10.53 +/- 0.81%); format: functional; details: HL-60
[15] = Cell cycle arrest in human HL60 cells assessed as accumulation at pre-G1 phase at 50 uM after 72 hrs by propidium iodide staining-based flow cytometric analysis (reference value: 2.21 +/- 0.57%); format: functional; details: HL-60
[16] = Cell cycle arrest in human HL60 cells assessed as accumulation at S phase at 50 uM after 48 hrs by propidium iodide staining-based flow cytometric analysis (reference value: 24.29 +/- 1.37%); format: functional; details: HL-60
[17] = Cell cycle arrest in human HL60 cells assessed as accumulation at G2/M phase at 50 uM after 24 hrs by propidium iodide staining-based flow cytometric analysis (reference value: 16.73 +/- 0.59%); format: functional; details: HL-60
[18] = Cell cycle arrest in human HL60 cells assessed as accumulation at polyploid Gn phase at 50 uM after 24 hrs by propidium iodide staining-based flow cytometric analysis (reference value: 2.96 +/- 0.79%); format: functional; details: HL-60
[19] = Cell cycle arrest in human HL60 cells assessed as accumulation at pre-G1 phase at 50 uM after 48 hrs by propidium iodide staining-based flow cytometric analysis (reference value: 1.41 +/- 0.32%); format: functional; details: HL-60
[20] = Cell cycle arrest in human HL60 cells assessed as accumulation at G0/G1 phase at 50 uM after 72 hrs by propidium iodide staining-based flow cytometric analysis (reference value: 59.5 +/- 1.5%); format: functional; details: HL-60
HL-60 [21] = assay: Induction of mitochondrial membrane depolarization in human HL60 cells at 50 to 100 uM after 48 hrs by JC1 staining-based flow cytometric analysis relative to vehicle control; format: functional, cell-based
Procedure, shortened: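 HL-60 cells at 200,000 cells/mL exposed 48 h to 0, 50 or 100 μM. Washed in PBS and stained with JC-1 (5 μM) 30 min at 37 °C. Resuspended in ice-cold PBS and read by flow cytometry: excitation 488 nm, emission 535 (green) and 595 nm (red). Rising green:red ratio scored as ΔΨm loss; % cells with loss reported. Mean ± SEM, ≥3 experiments.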

[22] = Cell cycle arrest in human HL60 cells assessed as accumulation at S phase at 50 uM after 24 hrs by propidium iodide staining-based flow cytometric analysis (reference value: 24.46 +/- 1.15%); format: functional; details: HL-60
[23] = Cell cycle arrest in human HL60 cells assessed as accumulation at S phase at 50 uM after 72 hrs by propidium iodide staining-based flow cytometric analysis (reference value: 23.58 +/- 1.38%); format: functional; details: HL-60
[24] = Cytotoxicity against human Kelly cells assessed as cell viability reduction incubated for 72 hrs by alamar blue assay; format: functional, cell-based
Procedure, shortened: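 Kelly cells, 6000 per well, were allowed to attach for 24 h, then treated in triplicate at 0.1–100 µM final or with ddH2O vehicle for 72 h at 37 °C. AlamarBlue was added for 4.5 h in the dark and fluorescence read at ex 544/em 590 nm. Blank-subtracted % of vehicle; IC50 from a sigmoidal dose-response fit; ≥3 independent experiments.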

[25] = Cytotoxicity in human MCF10A cells assessed as induction of apoptosis at 50 to 100 uM after 72 hrs by propidium iodide staining-based flow cytometric analysis; format: cell-based; details: mcf-10a; procedure, shortened: as §1
[26] = Dissociation constant, pKa of the compound in 10 mM sodium phosphate buffer at pH 2 by UV spectroscopic analysis; format: physicochemical

ΔTm [12]: 2 °C
Structure (SMILES): N=C(N)Oc1ccc(Sc2ccc(O)cc2)cc1
Activity [1]: 5.98%
Activity [2]: 9%
Activity (HL-60 [3]): 63.6%
Activity [4]: 12.7%
Activity [5]: Non-toxic
Activity [6]: 15.3%
Activity [7]: 11.2%
Activity [8]: 15.8%
IC50 [9]: 52.9 µM
Activity (HL-60 [10]): Active
Activity [11]: Non-toxic
Activity [13]: Toxic
Activity [14]: 8.67%
Activity [15]: 39.9%
Activity [16]: 10.4%
Activity [17]: 52.4%
Activity [18]: 11.6%
Activity [19]: 55.5%
Activity [20]: 18.2%
Activity (HL-60 [21]): Active
Activity [22]: 14.9%
Activity [23]: 16.2%
IC50 [24]: 33.9 µM
Activity [25]: Non-toxic

ΔTm [12]: 5 °C
pKa [26]: 10.4
Structure (SMILES): N=C(N)Oc1ccc(Oc2ccc(OC(=N)N)cc2)cc1
IC50 [9]: > 100 µM
